Reference: ChEMBL document CHEMBL1811814, “Synthesis and evaluation of indole, pyrazole, chromone and pyrimidine based conjugates for tumor growth inhibitory activities--development of highly efficacious cytotoxic agents” (Eur J Med Chem, 2010)

Tests used:
Assay type in all cases: functional
Design in all cases: scale not given: the % may be the effect or the level left
[1] = system: CCRF-CEM; assay: Growth inhibition of human CCRF-CEM cells assessed tumor cell growth at 10^-5 M
In short: (§1)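 NCI 60-human-tumor-cell-line panel screen. Each compound was tested at a single concentration of 10^-5 M, and percent growth of tumor cells was recorded for each cell line. Growth inhibition was expressed from these percent-growth values.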

[2] = system: HL-60(TB); assay: Growth inhibition of human HL-60(TB) cells assessed tumor cell growth at 10^-5 M
In short: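 HL-60(TB), part of the 60-line panel, tested at a single concentration of 10^-5 M. The read-out is percent tumor cell growth relative to untreated growth.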

[3] = system: K562; assay: Growth inhibition of human K562 cells assessed tumor cell growth at 10^-5 M; in short: as §1
[4] = system: MOLT-4; assay: Growth inhibition of human MOLT4 cells assessed tumor cell growth at 10^-5 M; in short: as §1
[5] = Growth inhibition of human […] cells assessed tumor cell growth at 10^-5 M; in short: as §1
[6] = system: A549; assay: Growth inhibition of human A549 cells assessed tumor cell growth at 10^-5 M; in short: as §1
[7] = system: EKVX; assay: Growth inhibition of human EKVX cells assessed tumor cell growth at 10^-5 M; in short: as §1
[8] = system: HOP-62; assay: Growth inhibition of human HOP62 cells assessed tumor cell growth at 10^-5 M; in short: as §1
[9] = system: HOP-92; assay: Growth inhibition of human HOP92 cells assessed tumor cell growth at 10^-5 M; in short: as §1
[10] = system: NCI-H226; assay: Growth inhibition of human NCI-H226 cells assessed tumor cell growth at 10^-5 M; in short: as §1
[11] = system: NCI-H23; assay: Growth inhibition of human NCI-H23 cells assessed tumor cell growth at 10^-5 M; in short: as §1
[12] = system: NCI-H322M; assay: Growth inhibition of human NCI-H322M cells assessed tumor cell growth at 10^-5 M; in short: as §1
[13] = system: NCI-H460; assay: Growth inhibition of human NCI-H460 cells assessed tumor cell growth at 10^-5 M; in short: as §1
[14] = system: NCI-H522; assay: Growth inhibition of human NCI-H522 cells assessed tumor cell growth at 10^-5 M; in short: as §1
[15] = system: COLO 205; assay: Growth inhibition of human COLO205 cells assessed tumor cell growth at 10^-5 M; in short: as §1
[16] = system: HCT-116; assay: Growth inhibition of human HCT116 cells assessed tumor cell growth at 10^-5 M; in short: as §1
[17] = system: HCT-15; assay: Growth inhibition of human HCT15 cells assessed tumor cell growth at 10^-5 M; in short: as §1
[18] = system: HT-29; assay: Growth inhibition of human HT-29 cells assessed tumor cell growth at 10^-5 M; in short: as §1
[19] = system: KM12; assay: Growth inhibition of human KM12 cells assessed tumor cell growth at 10^-5 M; in short: as §1
[20] = system: SW-620; assay: Growth inhibition of human SW620 cells assessed tumor cell growth at 10^-5 M
In short: (§2)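 Single-dose screen at 10^-5 M across the 60 human tumor cell line panel, run to NCI standards. The value is the percent growth of each cell line in the presence of compound. Compounds active at this dose moved on to five-concentration testing (10^-4 to 10^-8 M).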

[21] = system: SF-268; assay: Growth inhibition of human SF268 cells assessed tumor cell growth at 10^-5 M; in short: as §1
[22] = system: SF-295; assay: Growth inhibition of human SF295 cells assessed tumor cell growth at 10^-5 M; in short: as §1
[23] = system: SF-539; assay: Growth inhibition of human SF539 cells assessed tumor cell growth at 10^-5 M; in short: as §1
[24] = system: SNB-19; assay: Growth inhibition of human SNB19 cells assessed tumor cell growth at 10^-5 M; in short: as §2
[25] = system: SNB-75; assay: Growth inhibition of human SNB75 cells assessed tumor cell growth at 10^-5 M; in short: as §2
[26] = system: U-251; assay: Growth inhibition of human U251 cells assessed tumor cell growth at 10^-5 M; in short: as §2
[27] = system: LOX IMVI; assay: Growth inhibition of human LOXIMVI cells assessed tumor cell growth at 10^-5 M; in short: as §1
[28] = system: Malme-3M; assay: Growth inhibition of human MALME-3M cells assessed tumor cell growth at 10^-5 M; in short: as §1
[29] = system: M14; assay: Growth inhibition of human M14 cells assessed tumor cell growth at 10^-5 M; in short: as §1
[30] = system: MDA-MB-435; assay: Growth inhibition of human MDA-MB-435 cells assessed tumor cell growth at 10^-5 M; in short: as §1
[31] = system: SK-MEL-2; assay: Growth inhibition of human SK-MEL-2 cells assessed tumor cell growth at 10^-5 M; in short: as §1
[32] = system: SK-MEL-28; assay: Growth inhibition of human SK-MEL-28 cells assessed tumor cell growth at 10^-5 M; in short: as §1
[33] = system: SK-MEL-5; assay: Growth inhibition of human SK-MEL-5 cells assessed tumor cell growth at 10^-5 M; in short: as §1
[34] = system: UACC-257; assay: Growth inhibition of human UACC257 cells assessed tumor cell growth at 10^-5 M; in short: as §2
[35] = system: UACC-62; assay: Growth inhibition of human UACC62 cells assessed tumor cell growth at 10^-5 M; in short: as §2
[36] = system: IGROV-1; assay: Growth inhibition of human IGROV1 cells assessed tumor cell growth at 10^-5 M; in short: as §1
[37] = system: OVCAR-3; assay: Growth inhibition of human OVCAR3 cells assessed tumor cell growth at 10^-5 M; in short: as §1
[38] = system: OVCAR-4; assay: Growth inhibition of human OVCAR4 cells assessed tumor cell growth at 10^-5 M; in short: as §1
[39] = system: OVCAR-5; assay: Growth inhibition of human OVCAR5 cells assessed tumor cell growth at 10^-5 M; in short: as §1
[40] = system: OVCAR-8; assay: Growth inhibition of human OVCAR8 cells assessed tumor cell growth at 10^-5 M; in short: as §1
[41] = system: NCI/ADR-RES; assay: Growth inhibition of human NCI/ADR-RES cells assessed tumor cell growth at 10^-5 M; in short: as §1
[42] = system: SK-OV-3; assay: Growth inhibition of human SKOV3 cells assessed tumor cell growth at 10^-5 M; in short: as §1
[43] = system: 786-0; assay: Growth inhibition of human 786-0 cells assessed tumor cell growth at 10^-5 M; in short: as §1
[44] = system: A498; assay: Growth inhibition of human A498 cells assessed tumor cell growth at 10^-5 M; in short: as §1
[45] = system: ACHN; assay: Growth inhibition of human ACHN cells assessed tumor cell growth at 10^-5 M; in short: as §1
[46] = system: CAKI-1; assay: Growth inhibition of human Caki1 cells assessed tumor cell growth at 10^-5 M; in short: as §1
[47] = system: RXF 393; assay: Growth inhibition of human RXF393 cells assessed tumor cell growth at 10^-5 M; in short: as §1
[48] = system: SN12C; assay: Growth inhibition of human SN12C cells assessed tumor cell growth at 10^-5 M; in short: as §1
[49] = system: TK-10; assay: Growth inhibition of human TK10 cells assessed tumor cell growth at 10^-5 M; in short: as §2
[50] = system: UO-31; assay: Growth inhibition of human UO31 cells assessed tumor cell growth at 10^-5 M; in short: as §2
[51] = system: PC-3; assay: Growth inhibition of human PC3 cells assessed tumor cell growth at 10^-5 M; in short: as §1
[52] = system: DU-145; assay: Growth inhibition of human DU145 cells assessed tumor cell growth at 10^-5 M; in short: as §1
[53] = system: MCF7; assay: Growth inhibition of human MCF7 cells assessed tumor cell growth at 10^-5 M; in short: as §1
[54] = system: MDA-MB-231; assay: Growth inhibition of human MDA-MB-231 cells assessed tumor cell growth at 10^-5 M; in short: as §1
[55] = Growth inhibition of human Hs 578T cells assessed tumor cell growth at 10^-5 M; in short: as §1
[56] = system: BT-549; assay: Growth inhibition of human BT549 cells assessed tumor cell growth at 10^-5 M; in short: as §1
[57] = system: MDA-MB-468; assay: Growth inhibition of human MDA-MB-468 cells assessed tumor cell growth at 10^-5 M; in short: as §1
[58] = system: HCC 2998; assay: Growth inhibition of human HCC2998 cells assessed tumor cell growth at 10^-5 M; in short: as §1
[59] = system: T47D; assay: Growth inhibition of human T47D cells assessed tumor cell growth at 10^-5 M; in short: as §2

SMILES: O=C1Nc2ccccc2/C1=C/c1cn(C(=O)c2ccc(Cl)cc2)c2ccccc12
- Activity [1]: 104.1%
- Activity [2]: 150.1%
- Activity [3]: 85.6%
- Activity [4]: 109.3%
- Activity [5]: 74.5%
- Activity [6]: 101.2%
- Activity [7]: 58.9%
- Activity [8]: 110.7%
- Activity [9]: 99.3%
- Activity [10]: 92.3%
- Activity [11]: 90.8%
- Activity [12]: 126.5%
- Activity [13]: 107.2%
- Activity [14]: 85.5%
- Activity [15]: 58.2%
- Activity [16]: 91.5%
- Activity [17]: 92%
- Activity [18]: 110%
- Activity [19]: 40.8%
- Activity [20]: 102.4%
- Activity [21]: 99.8%
- Activity [22]: 114.3%
- Activity [23]: 99.3%
- Activity [24]: 99%
- Activity [25]: 87.7%
- Activity [26]: 99.4%
- Activity [27]: 100%
- Activity [28]: 117.8%
- Activity [29]: 102.4%
- Activity [30]: 109.9%
- Activity [31]: 119.8%
- Activity [32]: 92.9%
- Activity [33]: 97.6%
- Activity [34]: 99.6%
- Activity [35]: 89.3%
- Activity [36]: 72.6%
- Activity [37]: 98.7%
- Activity [38]: 78.2%
- Activity [39]: 110.2%
- Activity [40]: 95%
- Activity [41]: 104.2%
- Activity [42]: 103.8%
- Activity [43]: 111.4%
- Activity [44]: 116.3%
- Activity [45]: 102.9%
- Activity [46]: 59%
- Activity [47]: 129.9%
- Activity [48]: 95.4%
- Activity [49]: 130%
- Activity [50]: 74.6%
- Activity [51]: 95.6%
- Activity [52]: 118.1%
- Activity [53]: 59%
- Activity [54]: 77.7%
- Activity [55]: 106%
- Activity [56]: 96.4%
- Activity [57]: 97.6%

SMILES: C=CCn1cc(/C=C2\C(=O)N(c3c(Cl)cccc3Cl)c3ccccc32)c2ccccc21
- Activity [2]: 93.4%
- Activity [3]: 53.6%
- Activity [4]: 71.8%
- Activity [5]: 86.7%
- Activity [6]: 95.2%
- Activity [7]: 80.5%
- Activity [8]: 78.4%
- Activity [9]: 72.1%
- Activity [10]: 87%
- Activity [11]: 83.7%
- Activity [12]: 96.2%
- Activity [13]: 64.8%
- Activity [14]: 88.3%
- Activity [15]: 111.6%
- Activity [58]: 92.3%
- Activity [16]: 44.8%
- Activity [17]: 48.8%
- Activity [18]: 85.4%
- Activity [19]: 83.7%
- Activity [20]: 86.9%
- Activity [21]: 77.4%
- Activity [22]: 95.1%
- Activity [23]: 92.2%
- Activity [24]: 97.4%
- Activity [25]: 71.5%
- Activity [26]: 63.1%
- Activity [27]: 69.8%
- Activity [28]: 96.3%
- Activity [29]: 84.7%
- Activity [30]: 100.8%
- Activity [31]: 102.6%
- Activity [32]: 109.8%
- Activity [33]: 72.6%
- Activity [34]: 116%
- Activity [35]: 68.7%
- Activity [36]: 66.4%
- Activity [37]: 88.2%
- Activity [38]: 79.1%
- Activity [39]: 98.9%
- Activity [40]: 90.7%
- Activity [41]: 84.6%
- Activity [42]: 98.2%
- Activity [43]: 86.2%
- Activity [44]: 107.5%
- Activity [45]: 80.5%
- Activity [46]: 60.9%
- Activity [47]: 93.3%
- Activity [48]: 94.9%
- Activity [49]: 100.4%
- Activity [50]: 56.7%
- Activity [51]: 58.2%
- Activity [52]: 101.7%
- Activity [53]: 89.3%
- Activity [54]: 83.4%
- Activity [55]: 86.4%
- Activity [56]: 127.4%
- Activity [59]: 63.9%
- Activity [57]: 93.3%
